# Measurements as given in paper PMC5903260 (British Journal of Clinical Pharmacology, 2018).
# Where two headings read alike, the source gives them in different places.
# Key:
# [1] = Subject rating of treatment; type: in vivo, human; settings: numerical rating scale 0 (none) to 10 (very severe); comparable with placebo
# [2] = Safety, tolerability and functional ocular assessments in healthy volunteers; type: in vivo, human
# Procedure, shortened: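 Randomized, double-masked, placebo-controlled ascending-dose design: four cohorts of 12 healthy men (9 active, 3 placebo). Drops of 30 mg ml⁻¹ (25 μl) were given to the left eye as 0.75 mg once, or 0.75 mg bid or tid for 14 days, or 1.5 mg tid for 3 days then both eyes to 14 days. Ocular symptoms were scored 5 min post-dose on a four-point scale. Visual acuity was tested at 4 m per ETDRS protocol.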
# [3] = type: in vivo, human; settings: for Cmax: C max; for measured plasma concentrations of metabolites: all samples after regorafenib eye drops, below LLOQ (2 μg l^−1)
# Procedure, shortened: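 Plasma was sampled from predose to 7 days after a single dose, or to 14 days after the last of 14 days' dosing, with dense early time points. Parent and metabolites M-2 and M-5 were measured by validated LC-MS/MS; LLOQ was 0.1 µg l⁻¹ for parent and 2 µg l⁻¹ for metabolites. AUC over dosing intervals, AUC₀₋tlast, Cav, Cmax, Cmin, t1/2 and accumulation ratios were derived, with log-normal ANOVA for dose proportionality.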
# [4] = cited from earlier work
# [5] = all regorafenib cohorts pooled (n = 36)
structure (smiles),measurement,setting,value
CNC(=O)c1cc(Oc2ccc(NC(=O)Nc3ccc(Cl)c(C(F)(F)F)c3)c(F)c2)ccn1 [Regorafenib],pain and discomfort ratings,[1],mostly 0
same,safety and tolerability over the dose range,"[2]; 0.75 mg single dose to 1.5 mg tid both eyes (9 mg day^−1), 30 mg ml^−1, 14 days",safe and well tolerated
same,"eyelid redness and oedema, conjunctival hyperaemia and oedema",[2]; across all regorafenib cohorts,mild and comparable with the effects of placebo
same,subjects with a burning sensation,[2]; [5],25%
same,subjects with a foreign body sensation,[2]; [5],17%
same,subjects with a transient reduction in visual acuity,[2]; [5],31%
same,subjects with blurred vision after solicited questioning,[2]; [5],97%
same,subjects with increased lacrimation,[2]; [5],8%
same,subjects with itching,[2]; [5],17%
same,subjects with lid oedema,[2]; [5],8%
same,subjects with ocular/conjunctival redness,[2]; [5],19%
same,effect on electrocardiographic parameters,"[2]; healthy volunteers, eye drops",No effect
same,C av0–8,"[3]; first dose, Cohort 1, 0.75 mg single dose, plasma, geometric mean/%CV (range)",0.0377 ng/mL
same,C av0–8,"[3]; first dose, Cohort 3, 0.75 mg tid (2.25 mg day^−1), plasma, geometric mean/%CV (range)",0.0352 ng/mL
same,C av0–8,"[3]; first dose, Cohort 4, 1.5 mg tid (9.0 mg day^−1), plasma, geometric mean/%CV (range)",0.0564 ng/mL
same,Tmax,"[3]; human, plasma, topical, tmax,md (time to reach maximum plasma concentration following multiple drug administration), individual subjects, after the last dose",0 to 12 h
same,Cav0–12md (average concentration over the 12h dosing interval),"[3]; last dose, 0.75 mg bid (Cohort 2)",3.39 ng/mL
same,"C av0–8,md","[3]; last dose, Cohort 3, 0.75 mg tid (2.25 mg day^−1), geometric mean/%CV (range)",4.01 ng/mL
same,"C av0–8,md","[3]; last dose, Cohort 4, 1.5 mg tid (9.0 mg day^−1), geometric mean/%CV (range)",12.2 ng/mL
same,AUC,"[3]; male, human, plasma, topical, 0.75 mg",40.7 ng·h/mL
same,AUC(0-t),"[3]; male, human, plasma, topical, 0.75 mg, AUC 0–8, first dose, Cohort 2, 0.75 mg bid (1.5 mg day^−1), geometric mean/%CV (range)",0.255 ng·h/mL
same,AUC(0-t),"[3]; male, human, plasma, topical, 0.75 mg, AUC 0–8, first dose, Cohort 3, 0.75 mg tid (2.25 mg day^−1), geometric mean/%CV (range)",0.282 ng·h/mL
same,AUC(0-t),"[3]; male, human, plasma, topical, 0.75 mg, AUC0–tlast, Cohort 1, 0.75 mg single dose",39.2 ng·h/mL
same,Cmax,"[3]; male, human, plasma, topical, 0.75 mg, first dose, Cohort 1, 0.75 mg single dose, geometric mean/%CV (range)",0.42 ng/mL
same,Cmax,"[3]; male, human, plasma, topical, 0.75 mg, first dose, Cohort 2, 0.75 mg bid (1.5 mg day^−1), geometric mean/%CV (range)",0.234 ng/mL
same,Cmax,"[3]; male, human, plasma, topical, 0.75 mg, first dose, Cohort 3, 0.75 mg tid (2.25 mg day^−1), geometric mean/%CV (range)",0.186 ng/mL
same,Tmax,"[3]; male, human, plasma, topical, 0.75 mg, t max, first dose, Cohort 1, 0.75 mg single dose, median (range)",24 h
same,Tmax,"[3]; male, human, plasma, topical, 0.75 mg, t max, first dose, Cohort 2, 0.75 mg bid (1.5 mg day^−1), median (range)",11.9 h
same,Tmax,"[3]; male, human, plasma, topical, 0.75 mg, t max, first dose, Cohort 3, 0.75 mg tid (2.25 mg day^−1), median (range)",7.92 h
same,AUC(0-t),"[3]; male, human, plasma, topical, 1.5 mg, AUC 0–8, first dose, Cohort 4, 1.5 mg tid (9.0 mg day^−1), geometric mean/%CV (range)",0.451 ng·h/mL
same,Cmax,"[3]; male, human, plasma, topical, 1.5 mg, first dose, Cohort 4, 1.5 mg tid (9.0 mg day^−1), geometric mean/%CV (range)",0.302 ng/mL
same,Tmax,"[3]; male, human, plasma, topical, 1.5 mg, t max, first dose, Cohort 4, 1.5 mg tid (9.0 mg day^−1), median (range)",8 h
same,day when steady state was reached,"[3]; multiple-dose regimens, plasma concentrations",7 days
same,apparent terminal elimination t1/2 after oral administration,[4],20 to 30 h
CNC(=O)c1cc(Oc2ccc(NC(=O)Nc3ccc(Cl)c(C(F)(F)F)c3)c(F)c2)cc[n+]1[O-] [M‐2],measured plasma concentrations of metabolites,[3],< 2 µg/L
NC(=O)c1cc(Oc2ccc(NC(=O)Nc3ccc(Cl)c(C(F)(F)F)c3)c(F)c2)cc[n+]1[O-] [M‐5],measured plasma concentrations of metabolites,[3],< 2 µg/L
